# SENP8 block-1: inhibitors of human SENP8 protease; Q96LD8; purified SENP8, Z-RLRGG-aminoluciferin cleavage, luminescence; inhibition, % at 10 µM; 330,000 compounds, 1.2% hits; AID 2540; in the data active = inhibition above about 50%
# SENP6 inh: inhibitors of human SENP6 protease | AID 2599 | Recombinant SENP6 catalytic domain, aminoluciferin luminescence | 330,000 compounds, 1.8% hits | inhibition, % at 10 µM | Q9GZR1;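 active = inhibition above about 50% at the single tested dose, limit read from the data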;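 note: plate controls were DMSO wells with enzyme for no effect and DMSO wells lacking enzyme for full effect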
# SENP7 block: SENP7 protease inhibition. inhibition, % at 5 µM. 330,000 compounds, 1.5% hits. recombinant SENP7, Z-RLRGG-aminoluciferin luminescence, 40 min;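 active = inhibition above about 50% at the single test dose, limit read from the data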;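 note: plate controls were DMSO with enzyme for no effect and no enzyme buffer wells for full effect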
# SENP1 inh: inhibitors of human SENP1 SUMO protease catalytic domain | inhibition, % at 10 µM | recombinant SENP1 catalytic domain, CyPet-SUMO1-YPet FRET cleavage | 360,000 compounds, 0.21% hits | AID 624204;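 active = inhibition at least 30% at 10 µM, raw YFP signal under a set limit, fluorescence ratio 0.5 to 1.5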;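 note: 0% = enzyme with DMSO and 100% = no enzyme wells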
# Target sequence (Q9P0U3 419-644 limits assumed): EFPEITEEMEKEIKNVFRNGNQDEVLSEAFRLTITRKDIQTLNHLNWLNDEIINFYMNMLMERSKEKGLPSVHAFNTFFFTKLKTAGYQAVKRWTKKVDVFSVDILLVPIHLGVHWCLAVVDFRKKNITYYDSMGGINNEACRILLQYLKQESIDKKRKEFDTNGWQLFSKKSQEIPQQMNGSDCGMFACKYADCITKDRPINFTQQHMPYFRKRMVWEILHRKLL
#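 material = recombinant human SENP1 catalytic domain, His6-tagged | quantity = 20 pM enzyme | reagent = 25 nM SUMO1 FRET substrate | compound dosing = 10 µM single point, 0.5% DMSO | timing = 50 min enzyme reaction, room temperature, light-protected | detection = FRET, CFP and YFP emission | control set = no-enzyme low, enzyme-DMSO high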
# NRP1-CendR mod: alters CendR peptide binding to human NRP-1. 360,000 compounds, 0.85% hits. FAM-RPARPAR peptide binding to NRP-1, fluorescence polarization. O14786. inhibition, % at 25 µM;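 active = inhibition or corrected inhibition above about 18%, plus a signal ratio from 0.5 to 1.5, limit read from the data, passing the limit was not always enough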
# SENP8 block-2: SENP8 (human) protease inhibition; Q96LD8; recombinant SENP8, Nedd8 substrate fluorescence; 360,000 compounds, 0.64% hits; inhibition, % at 20 µM; in the data active = inhibition mostly above about 40%, no sharp cut-off; inactive = mostly below about 27%
# SENP8 conf: confirmation of human SENP8 protease inhibitors; shares compounds with SENP7 block; Recombinant SENP8, Z-RLRGG-aminoluciferin luminescence, 60 min; inhibition, % at 12.5 µM; 6,200 compounds, 40% hits;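 active = mean inhibition across replicates above about 50%, limit read from the data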
# SENP6 confirm: human SENP6 inhibition, confirmed; shares compounds with SENP7 block; recombinant SENP6, Z-RLRGG-aminoluciferin luminescence; inhibition, % at 12.5 µM; 6,200 compounds, 58% hits; AID 488915
# SENP7 conf: confirmation of human SENP7 protease inhibitors | shares compounds with SENP7 block | recombinant SENP7, Z-RLRGG-aminoluciferin luminescence, 40 min | inhibition, % at 12.5 µM | 6,200 compounds, 69% hits
# Casp3 SENP sel: inhibits human caspase-3 in SENP selectivity test. AID 488918. shares compounds with SENP7 block. inhibition, % at 12.5 µM. 6,200 compounds, 60% hits. purified caspase-3, Z-DEVD-aminoluciferin luminescence, 60 min;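 active = mean inhibition above about 50%, limit read from the data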;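 note: plate controls were enzyme with DMSO for no effect and wells without caspase-3 for full effect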
# Target sequence (P42574 28-227 limits assumed): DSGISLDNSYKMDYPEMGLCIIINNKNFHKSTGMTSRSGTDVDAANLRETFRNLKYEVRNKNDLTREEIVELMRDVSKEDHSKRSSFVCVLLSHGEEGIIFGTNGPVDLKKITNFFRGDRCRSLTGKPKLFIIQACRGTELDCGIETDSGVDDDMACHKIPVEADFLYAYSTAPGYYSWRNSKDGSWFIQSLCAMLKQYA
# Luc interf: counter-screen for SENP inhibitors: luminescence interference | Pre-incubated SENP8/Z-RLRGG-aminoluciferin, luciferase luminescence interference | 6,200 compounds, 39% hits | inhibition, % at 12.5 µM | shares compounds with SENP7 block;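 active = mean inhibition above about 50% when retested at one dose, limit read from the data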;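 note: plate controls were DMSO wells with completed reaction for no effect and substrate without enzyme for full effect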
# Starred values were filed as active, the others as inactive; i = inactive; . = no result given. Rows were chosen to be rich in hits. Some 3.3% of all compounds tested hit in one or more screens of this group.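 Rule for the calls, unless noted: active = mean inhibition above about 50% in the one-dose retest (limit read from the data); inactive = the rest.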
SMILES,SENP8 block-1,SENP6 inh,SENP7 block,SENP1 inh,NRP1-CendR mod,SENP8 block-2,SENP8 conf,SENP6 confirm,SENP7 conf,Casp3 SENP sel,Luc interf
O=C(Nc1ccccc1)c1cc2ccccc2o1,95*,97*,98*,0,3,24,96*,98*,102*,97*,98*
Cc1ccc(C(=O)Nc2nc3c(s2)CCCC3)o1,82*,94*,93*,-1,-11,-54,11,90*,100*,93*,29
O=C(NCCOc1ccccc1)c1ccc2c(c1)OCO2,50,69*,-2,2,1,4,50*,48,85*,80*,69*
COc1ccccc1C(=O)Nc1nnc(SCC(=O)Nc2ccc3c(c2)oc2ccccc23)s1,22,34,74*,-1,-10,-95,19,-7,12,14,-1
C=CCn1c(SCC(=O)Nc2ccc(NC(=O)c3ccco3)c(OC)c2)nnc1-c1ccncc1,-4,74*,13,-1,-7,1,-24,-20,-11,-12,-8
COc1ccc(-c2cc(=O)c3c(O)cc(O)cc3o2)cc1,68*,84*,85*,2,-10,25,24,52*,64*,75*,17
Cc1cccc(NC(=S)NNC(=O)c2ccccc2OC(F)F)c1,5,21,16,2,-2,4,.,.,.,.,.
CSc1nc(O)c(N=Nc2ccc(F)cc2F)c(=O)[nH]1,81*,91*,87*,4,-1,16,83*,86*,96*,93*,53*
C[C@@H]1COc2cc(N3CCC[C@@H]3CO)ccc2S(=O)(=O)N1,.,.,.,4,-1,6,.,.,.,.,.
CCOc1nc(OCC)c2[nH]c(C(=O)O)c(Br)c2n1,.,.,.,1,9,2,.,.,.,.,.
CC(=O)Nc1ccc(-c2cn3ccsc3n2)cc1,-15,-6,12,0,7,-5,.,.,.,.,.
COc1cc(C(=S)N2CCOCC2)ccc1OC(=O)c1cc([N+](=O)[O-])c(C)c([N+](=O)[O-])c1,-9,-28,0,1,3,20,.,.,.,.,.
O=S1(=O)CCN(Cc2cccnc2)CC1,.,.,.,4,1,20,.,.,.,.,.
O=C(NCc1ccccc1)c1nc(-c2c(F)cccc2F)oc1-c1ccccc1,.,.,.,3,8,-176,.,.,.,.,.
C/C(CCc1ccco1)=N\NC(=O)CNc1cccc2ccccc12,-4,4,-1,-6,0,-412,.,.,.,.,.
C/C(=N/NC(=O)c1cc2ccccc2cc1O)C1C(=O)c2ccccc2C1=O,96*,94*,63*,24,-58,27,95*,99*,97*,81*,46
Cc1cc2ncc(-c3ccccc3)nc2cc1C,95*,95*,97*,2,18,-6,97*,99*,102*,96*,92*
CCCCNC(=O)C1(C)CCN1C(=O)c1cccc(OC(F)(F)F)c1 (configuration not stated),.,.,.,0,-5,16,.,.,.,.,.
Cn1ncc(Cl)c1C(=O)N1CCN(C23CC4CC(CC(C4)C2)C3)CC1,-4,-7,-12,-1,3,10,.,.,.,.,.
COc1ccccc1NC(=O)/C=C/c1ccc(OC)c(S(=O)(=O)N2CCOCC2)c1,-7,4,1,-2,-4,-1,.,.,.,.,.
CC(=O)Oc1ccc(Cn2c(C)c(C(=O)NCCC#N)sc2=O)cc1,.,.,.,-2,9,9,.,.,.,.,.
C[C@H](O)CNC(=O)c1[nH]cnc1C(=O)Nc1ccc(CNC(=O)OC(C)(C)C)cc1,.,.,.,4,-16,10,.,.,.,.,.
Cc1ccc2nc(N3C(=O)C(O)=C(C(=O)c4ccco4)C3c3cccs3)sc2c1 (configuration not stated),53*,74*,46,-63,-126,-62,7,10,29,38,15
CCC(=O)Nc1ccc2c(c1)Cc1cc([N+](=O)[O-])ccc1-2,.,.,.,-6,-19,-30,.,.,.,.,.
Cc1ccccc1-c1nc2cc(Cl)ccc2o1,58*,16,81*,-2,-3,10,10,69*,94*,44,13
SMILES,SENP8 block-1,SENP6 inh,SENP7 block,SENP1 inh,NRP1-CendR mod,SENP8 block-2,SENP8 conf,SENP6 confirm,SENP7 conf,Casp3 SENP sel,Luc interf
O=C(O)c1ccc(-c2noc(-c3cccc(Cl)c3)n2)cc1,98*,97*,97*,-1,12,11,98*,99*,102*,98*,95*
C/C(=N\OC(=O)c1ccc(F)cc1)c1nccs1,35,74*,84*,4,-18,9,22,25,50*,56*,21
Cc1ccc(-c2nc3c4ccccc4ccn3c2Cc2ccccc2C(F)(F)F)cc1,.,.,.,-104,-24,-288,.,.,.,.,.
COc1ccc(NC(=O)c2cc(-c3cc(C)cc(F)c3)n[nH]2)cc1OC,.,.,.,-1,-3,15,.,.,.,.,.
O=C1/C(=C\c2ccco2)SC(=S)N1c1ccccc1,-9,-2,-2,1,-15,16,.,.,.,.,.
Cc1cc(Oc2ccc(-c3nnc(-c4ccccc4)o3)cc2[N+](=O)[O-])ccc1Cl,-4,-4,-2,0,3,21,.,.,.,.,.
COCCCN1C(=O)C(CC(=O)NC2CCCCC2)CC(C(=O)N(C)C)=C1C (configuration not stated),.,.,.,3,-3,-3,.,.,.,.,.
N/C(=N\N=C\c1ccc2c(c1)OCO2)c1nonc1N,95*,95*,98*,-1,-8,16,95*,96*,101*,96*,64*
C[C@H](O)C#Cc1ccc2c(c1)O[C@@H](CN(C)Cc1ccc(-c3ccccc3)cc1)[C@H](C)CN([C@@H](C)CO)S2(=O)=O,.,.,.,-15,-7,6,.,.,.,.,.
Cc1ccc(NC(=O)c2cc3ccccc3oc2=N)cc1,33,58*,90*,2,5,19,16,16,7,20,6

# High-throughput results as filed in PubChem.
